The sample as a whole holds a higher share of hits than the screen did.
Pf gametocyte: inhibitors of late stage P. falciparum gametocyte viability; P. falciparum stage V gametocytes, ATP luminescence, 24 h; inhibition, % at 10.9 µM; 150,000 compounds, 0.065% hits; AID 743093;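 active = inhibition above the mean plus 3 SD of compounds within the control limits, set per campaign, cut at about 38% in these data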
ROMK mod: modulators of human ROMK potassium channel; P48048; Tet-inducible ROMK, thallium flux fluorescence; actives lie on both sides; B-score at 10 µM; 130,000 compounds, 2% hits;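 active = signal ratio slope over the read window, or its plate-corrected B-score, at least 3 SD from the plate mean, either direction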;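 also: B-score of the F/F0 ratio slope over 7 to 12 s after thallium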
Target sequence (P48048 whole entry, looked up): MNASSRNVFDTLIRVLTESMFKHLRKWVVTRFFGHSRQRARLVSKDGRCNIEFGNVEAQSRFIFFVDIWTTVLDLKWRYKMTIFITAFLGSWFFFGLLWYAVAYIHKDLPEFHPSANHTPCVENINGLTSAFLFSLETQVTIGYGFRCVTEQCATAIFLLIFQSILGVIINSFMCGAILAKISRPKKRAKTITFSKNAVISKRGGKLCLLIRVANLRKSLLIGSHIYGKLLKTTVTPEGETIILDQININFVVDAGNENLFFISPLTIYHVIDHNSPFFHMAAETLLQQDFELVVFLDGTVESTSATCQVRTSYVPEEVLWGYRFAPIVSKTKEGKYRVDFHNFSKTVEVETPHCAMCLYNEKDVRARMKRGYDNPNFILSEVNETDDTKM
Biofilm kill mix: mixtures killing C. albicans biofilm; C. albicans biofilm persisters + clotrimazole, fluorescence viability; primary screen in compound mixtures of four per well; inhibition, % at 7.6 µM; 120,000 compounds, 0.02% hits;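 active = inhibition above 30.3% in the primary screen of four-compound pools, then above 30% when the compound was retested; inconclusive = passed the primary limit but could not be retested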;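 also: compounds exposed to preformed 24 h biofilms for 48 h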
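Incubation: 24 h biofilm formation, then 48 h compound exposure, 37 °C | Material: C. albicans biofilms | Buffer or medium: RPMI/MOPS medium, pH 7.0 | Measured by: 2-h Alamar Blue fluorescence, 535/590 nm excitation/emission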
ROMK hit retest: retested hit modulating human ROMK potassium channel; normalized thallium flux (F/F0 slope) at 10 µM; 3,000 compounds, 54% hits; ROMK thallium flux, fluorescence ratio; active compounds read low; AID 1917; shares compounds with ROMK mod;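 active = Flux at 10 µM at least 3 SD below or above vehicle control mean in one or both replicates; inconclusive = no clear call, values can overlap the other calls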
Hits are given with their value; – = inactive; ? = inconclusive; · = no result shown.

SMILES	Pf gametocyte	ROMK mod	Biofilm kill mix	ROMK hit retest
O=c1[nH]c(NCCCO)nc2c1C1(CCCC1)Cc1ccccc1-2	–	-3.4	·	0.057
COc1ccc(/C=C(/C#N)C(=O)Nc2ccccc2C)cc1C(=O)O	–	–	–	·
CN1CCN(c2ccc([N+](=O)[O-])cc2/C=N/NC(=O)c2cccc([N+](=O)[O-])c2)CC1	–	-2.3	–	0.058
Cc1ccsc1C(=O)Nc1nc2ccccc2[nH]1	–	·	–	·
O=C(O)C1SCCN1S(=O)(=O)c1ccc(N=NN2CCOCC2)cc1 (stereo not drawn)	–	–	–	·
Cc1ccc(S(=O)(=O)NC2=NCN(C3CCCCC3)CN2)cc1	·	·	·	?
N#C/C(=C(/O)COc1ccccc1)c1nc2ccccc2s1	–	–	–	·
Cc1ccc(/C=C(\C#N)C(=O)NCCN2CCOCC2)cc1	–	-3.2	–	0.06
CCOC(=O)C1CCN(C(=O)COc2ccc(Br)cc2Br)CC1	–	–	–	·
COc1cc(/C=C(\C#N)C(=O)Nc2ccccc2C(=O)O)cc(Cl)c1OC	–	-4.6	–	0.057
CCOC(=O)N1CCN(c2c(N3CCN(c4ccccc4F)CC3)c(=O)c2=O)CC1	–	·	–	·
CCCCC(=O)Nc1ccc2c(c1)nc(CCN1CCN(C)CC1)n2C	–	·	–	·
CCNC(=O)CC1C(=O)N(CC)C(=S)N1NC(=O)c1ccc(Cl)cc1 (stereo not drawn)	–	·	·	·
O=C(Nc1cc(Cl)ccn1)C1(c2ccccc2)CC1(Cl)Cl (stereo not drawn)	–	–	–	·
O=C(Nc1ccccc1Cl)C1CCN(Cc2cnn(-c3ccccc3)c2-n2cccc2)CC1	·	-3.2	·	0.054
CC(C)(C)n1nc(C2CC2)cc1NC(=O)Nc1ccc(Cl)cc1	·	·	–	–
CC1(C)CC(Nc2ccc(C(F)(F)F)cc2[N+](=O)[O-])CC(C)(C)N1	–	-2.6	–	0.055
COc1cc(CNCCN2CCOCC2)ccc1OCc1ccc(Cl)cc1	·	–	·	·
Cc1ccc2cccc(NC3OC(=O)c4ccccc43)c2n1 (stereo not drawn)	–	–	–	·
OC(CNCc1ccccc1)COCc1ccc(Cl)cc1 (stereo not drawn)	–	–	–	·
CCCCn1cnc2c(c(-c3ccccc3)c(-c3ccccc3)n2Cc2ccco2)c1=N	–	·	–	0.03
CCOC(=O)N1CCN(S(=O)(=O)c2ccc3c(c2)SC(C)C(=O)N3)CC1 (stereo not drawn)	–	·	·	0.067
C=CCOC(=O)C1=C(C)NC(=O)NC1c1cn(-c2ccccc2)nc1-c1cccs1 (stereo not drawn)	·	-3	·	0.061
COc1ccc(C(=O)Nc2ncc3c(n2)CC(c2ccco2)CC3=O)cc1 (stereo not drawn)	·	-6.5	·	–
COC(=O)/C=C1/SC(=NC(=O)c2ccc(F)cc2)NC1=O	–	·	–	0.048
SMILES	Pf gametocyte	ROMK mod	Biofilm kill mix	ROMK hit retest
CCCc1ccc(Oc2c(-c3ccc(O)c(C)c3O)n[nH]c2C)cc1	–	·	·	·
CCO[C@@H]1OC(C(=O)N2CCCCCCC2)=C[C@H](c2ccc3c(c2)OCO3)[C@H]1CCCO	–	·	–	·
O=C(CSc1nnc(NC(=O)C2CC2)s1)NCc1ccco1	–	·	–	·
C#CCSc1nccc(-c2nn(-c3ccc(C)cc3)ccc2=O)n1	–	–	·	·
Brc1c(C[n+]2ccccc2)nc2ccccn12	–	–	–	·
COc1ccccc1Nc1nc(N)nc(CN2CC(C)CC(C)C2)n1 (stereo not drawn)	–	–	–	·
Cc1cc(C(=O)NCCc2ccc(Cl)cc2)no1	·	–	–	·
CC(=O)c1c(C)c2c(n1CCN(C)C)CCCC2	–	3.5	·	–
O=C(CCCN1C(=O)c2ccccc2C1=O)NC1CCCCCC1	–	1.2	·	–
O=C(c1ccco1)N1CCN(C(c2ccccc2)c2nnnn2C2CCCC2)CC1 (stereo not drawn)	–	–	–	·
O=C1CN(C(=O)CNCc2cccc(Cl)c2)c2ccccc2N1	–	·	–	·
C/[N+]([O-])=C\c1coc2ccccc2c1=O	–	–	·	·
Cc1c2ccccc2cc[n+]1CCCS(=O)(=O)[O-]	–	–	–	·
COCCOC(=O)c1c(NC(=O)CN2c3ccccc3CC2C)sc(C(N)=O)c1C (stereo not drawn)	–	2.2	–	?
CC(=O)Nc1ncc2c(n1)CC(c1ccco1)CC2=O (stereo not drawn)	·	–	·	·
Cc1ccc(CSC(Nc2ccc(F)cc2)=C(C#N)C#N)cc1	–	–	–	–
O=C(O)C1CCCN1S(=O)(=O)c1cccs1 (stereo not drawn)	·	–	·	·
Cc1nc(N/C(N)=N/S(=O)(=O)c2ccc([N+](=O)[O-])cc2)nc2ccccc12	–	–	–	·
COCCN=C1Sc2nc3cc4c(cc3cc2CN1CC1CCCO1)OCO4 (stereo not drawn)	–	–	–	·
CC1CCCN(c2nc3ccccc3nc2C(C#N)S(=O)(=O)c2cccs2)C1 (stereo not drawn)	·	-4.5	·	0.059
CCCc1ncc(C(O)c2ccccc2OC)n1C (stereo not drawn)	–	–	–	·
N#C/C(=C/c1ccc(N2CCOCC2)o1)C(=O)Nc1ccccc1	·	·	–	·
Cc1cccc[n+]1CCCCCCCCCC[n+]1ccccc1C	·	–	–	·
Clc1ccc(CONc2ncnc3nonc23)c(Cl)c1	–	–	–	·
NN=C1c2cc([N+](=O)[O-])ccc2-c2ccc([N+](=O)[O-])cc21	·	–	–	·
SMILES	Pf gametocyte	ROMK mod	Biofilm kill mix	ROMK hit retest
C=CCSc1nccc(-c2nn(-c3ccc(C)cc3)ccc2=O)n1	–	·	·	·
Clc1ccccc1-c1nnc2n1CCCCC2	–	·	–	·
NC(=O)COC(=O)CNC(=O)c1cc(Cl)cc([N+](=O)[O-])c1	–	–	–	·
S=C(NCCc1ccccc1)N1CCN(C2CCCCC2)CC1	·	-2.75	–	0.0628
COC(=O)/C=C1\S/C(=N/NC(=O)c2ccccc2)NC1=O	·	–	·	·
CC(=O)N1C(C(=O)O)CSC1c1ccc(C)cc1 (stereo not drawn)	·	·	·	–
CC(C)c1ccc(CNc2nc3nc4c(c(=O)n3[nH]2)CCC4)cc1	–	–	–	·
CCN1CCc2c(C#N)c(N3CCOCC3)nc(NCc3ccccc3)c2C1	–	–	·	·
CCn1c(/C=C/Nc2ccccc2)[n+](CC)c2ccc(Cl)cc21	–	-3.2	–	?
O=C(CSc1ccc2ccccc2n1)NCc1ccc2c(c1)OCO2	–	-5.2	–	?
COc1ccc(CCn2c(NN)nc3c2c(=O)[nH]c(=O)n3C)cc1	–	4.8	–	?
Clc1ccccc1OCCCn1ccnc1	–	·	·	·
CCOC(=O)C1=C(C)NC(C)=C(C(=O)OCC)C1C(=O)OCC(=O)N(CC)C1CCS(=O)(=O)C1 (stereo not drawn)	–	–	–	·
CC(=O)/C=C(\C)Nc1c(C)n(C)n(-c2ccccc2)c1=O	·	1.8	–	?
COc1cc(C)ccc1OCCOCCOc1ccccc1[N+](=O)[O-]	–	·	–	·
Cc1c(Cl)cn2c(=O)cc(CN(C)Cc3nc4ccccc4c(=O)[nH]3)nc2c1Cl	·	–	–	·
CCCSc1nnc2n(C)c(=O)c3c4c(sc3n12)CCC4	–	·	·	·
